Measurements: ChEMBL document CHEMBL1811790, “Oxadiazole derivatives containing 1,4-benzodioxan as potential immunosuppressive agents against RAW264.7 cells” (Bioorg Med Chem, 2011)
The source made the active and inactive calls. The rule behind the calls is not given here.

Key:
[1] = tested on: RAW264.7; test: Acute toxicity in mouse RAW264.7 cells assessed as OD540 absorbance incubated for 24 hrs by MTT assay; assay type: cell-based; conditions: raw264.7, 24 h
Outline: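 RAW264.7 cells kept in DMEM with 5% FBS, 100 U/mL penicillin and streptomycin, at 37 °C in humidified 5% CO2. Compounds were added at the indicated concentrations for 24 h. MTT reagent (5 mg/mL stock) was then added for 4 h, supernatants were aspirated and formazan crystals were dissolved for reading. Control and blank wells received 0.1% DMSO.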

[2] = tested on: RAW264.7; test: Immunosuppressive activity in mouse RAW264.7 cells assessed as inhibition of LPS-induced nitric oxide production incubated for 24 hrs by Griess method; assay type: functional
Outline: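 Murine macrophage-like RAW264.7 cells were activated with LPS. Control wells (LPS only) and blank wells (cells only) each received 0.1% DMSO vehicle.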

[3] = biological target: T1, Nitric oxide synthase, inducible (Mus musculus, UniProt P29477); test: Inhibition of iNOS in mouse RAW264.7 cells assessed as conversion of L-citrulline to L-arginine incubated for 30 mins by scintillation counting; assay type: cell-based; conditions: in the assay text read “conversion of L-arginine to L-citrulline” for “conversion of L-citrulline to L-arginine”
T1 sequence (P29477 whole entry): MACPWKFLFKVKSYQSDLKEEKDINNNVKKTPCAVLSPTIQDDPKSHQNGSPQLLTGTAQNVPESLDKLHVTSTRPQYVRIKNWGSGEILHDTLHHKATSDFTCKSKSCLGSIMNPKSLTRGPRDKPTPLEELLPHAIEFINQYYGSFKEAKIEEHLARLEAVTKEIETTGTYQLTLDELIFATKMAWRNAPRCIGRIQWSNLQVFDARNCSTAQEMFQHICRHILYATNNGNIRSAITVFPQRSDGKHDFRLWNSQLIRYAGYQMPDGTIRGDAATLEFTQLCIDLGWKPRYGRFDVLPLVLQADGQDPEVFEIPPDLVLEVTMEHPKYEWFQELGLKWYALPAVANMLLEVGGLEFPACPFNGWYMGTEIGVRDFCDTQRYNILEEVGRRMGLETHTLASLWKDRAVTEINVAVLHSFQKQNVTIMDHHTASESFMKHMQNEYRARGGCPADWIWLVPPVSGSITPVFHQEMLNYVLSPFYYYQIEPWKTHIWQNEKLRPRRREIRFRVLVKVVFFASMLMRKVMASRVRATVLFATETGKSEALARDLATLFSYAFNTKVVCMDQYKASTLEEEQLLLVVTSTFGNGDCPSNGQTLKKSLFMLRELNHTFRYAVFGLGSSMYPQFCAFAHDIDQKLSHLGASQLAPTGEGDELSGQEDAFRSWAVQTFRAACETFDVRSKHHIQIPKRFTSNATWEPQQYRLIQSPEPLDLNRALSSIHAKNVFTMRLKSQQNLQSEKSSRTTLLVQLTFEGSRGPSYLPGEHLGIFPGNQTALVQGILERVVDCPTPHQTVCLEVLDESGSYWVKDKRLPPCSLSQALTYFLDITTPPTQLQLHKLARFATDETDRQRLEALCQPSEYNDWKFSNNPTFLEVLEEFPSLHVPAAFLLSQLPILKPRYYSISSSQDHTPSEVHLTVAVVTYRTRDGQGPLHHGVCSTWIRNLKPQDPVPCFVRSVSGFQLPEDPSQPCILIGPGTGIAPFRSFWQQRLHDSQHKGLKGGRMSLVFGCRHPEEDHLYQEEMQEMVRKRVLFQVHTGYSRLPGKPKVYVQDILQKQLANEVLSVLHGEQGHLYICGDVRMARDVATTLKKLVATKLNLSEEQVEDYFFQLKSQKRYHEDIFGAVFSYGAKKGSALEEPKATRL
Outline: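 Crude enzyme was the supernatant of collected RAW264.7 cells, adjusted to 50 mM Tris and 100 µM dithiothreitol final. Enzyme was incubated 30 min with NADPH, compound, L-[3H]-arginine (10 µCi/mL stock) and Tris pH 7.5. The reaction was stopped with 0.1 M buffer pH 5.0 containing 2 mM EDTA and 2 mM EGTA, then stirred 5 min with Dowex 50W-8X. L-[3H]-citrulline in the supernatant was read by scintillation counting.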

[4] = tested on: RAW264.7; test: Inhibition of iNOS mRNA expression in mouse RAW264.7 cells by RT-PCR; assay type: functional, cell-based

IC50 [3] [nM]	SMILES	deltaA [1]	inhibition (INH) [2] [%]	inhibition [4]
	O=[N+]([O-])c1cccc(-c2nnc(-c3ccc4c(c3)OCCO4)o2)c1	0.73	-33.82	
	c1ccc(CCc2nnc(-c3ccc4c(c3)OCCO4)o2)cc1	0.1	3.71	
	Brc1ccc(Cc2nnc(-c3ccc4c(c3)OCCO4)o2)cc1	0.99	-8.53	
2160	Clc1ccc(OCc2nnc(-c3ccc4c(c3)OCCO4)o2)cc1	0.89	10.49	
	Clc1ccc(Cc2nnc(-c3ccc4c(c3)OCCO4)o2)cc1	0.63	28.11	
	COc1cccc(Cc2nnc(-c3ccc4c(c3)OCCO4)o2)c1	0.76	21.66	
	O=[N+]([O-])c1ccc(-c2nnc(-c3ccc4c(c3)OCCO4)o2)cc1	0.57	1.34	
120	COc1cc(-c2nnc(-c3ccc4c(c3)OCCO4)o2)cc(OC)c1OC	1.02	20.03	inactive
	Clc1cccc(Cc2nnc(-c3ccc4c(c3)OCCO4)o2)c1	0.2	23.7	
	c1ccc(OCc2nnc(-c3ccc4c(c3)OCCO4)o2)cc1	0.36	6.98	
	c1ccc(Cc2nnc(-c3ccc4c(c3)OCCO4)o2)cc1	0.45	-3.63	
90	C(=C\c1nnc(-c2ccc3c(c2)OCCO3)o1)/c1ccccc1	1.15	25.54	inactive
	Clc1ccccc1-c1nnc(-c2ccc3c(c2)OCCO3)o1	1.45	-57.48	
50	c1cncc(-c2nnc(-c3ccc4c(c3)OCCO4)o2)c1	1.31	37.66	Active
	O=[N+]([O-])c1ccccc1-c1nnc(-c2ccc3c(c2)OCCO3)o1	0.3	3.65	
	Brc1cncc(-c2nnc(-c3ccc4c(c3)OCCO4)o2)c1	1.22	-42.39	
2350	c1ccc(-c2nnc(-c3ccc4c(c3)OCCO4)o2)cc1	1.5	5.08	
100	Cc1ccccc1-c1nnc(-c2ccc3c(c2)OCCO3)o1	1.03	21.58	inactive
